The campaign covered roughly 2,400 compounds. About 140 (5.8%) were called active. Not all results are given here. Values without a mark were called inactive.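 Rule for the calls: active = mean activation across replicates exceeds the hit threshold derived in the earlier primary screen (cut at about 18% in these data); inactive = the rest.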

Chain of Mu-type opioid receptor (Homo sapiens) + Delta-type opioid receptor (Homo sapiens) (P35372 whole entry, looked up): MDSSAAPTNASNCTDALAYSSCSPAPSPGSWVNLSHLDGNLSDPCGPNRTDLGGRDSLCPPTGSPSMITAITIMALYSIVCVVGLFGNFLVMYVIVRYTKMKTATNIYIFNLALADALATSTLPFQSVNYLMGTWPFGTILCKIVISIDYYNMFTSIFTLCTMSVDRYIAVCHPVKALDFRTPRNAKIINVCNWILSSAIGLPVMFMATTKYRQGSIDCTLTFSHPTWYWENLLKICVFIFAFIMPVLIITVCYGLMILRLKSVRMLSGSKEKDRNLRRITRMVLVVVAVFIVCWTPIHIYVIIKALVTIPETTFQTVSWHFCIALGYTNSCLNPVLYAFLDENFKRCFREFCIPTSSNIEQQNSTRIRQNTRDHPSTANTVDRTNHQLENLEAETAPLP
Chain of Mu-type opioid receptor (Homo sapiens) + Delta-type opioid receptor (Homo sapiens) (P41143 whole entry, looked up): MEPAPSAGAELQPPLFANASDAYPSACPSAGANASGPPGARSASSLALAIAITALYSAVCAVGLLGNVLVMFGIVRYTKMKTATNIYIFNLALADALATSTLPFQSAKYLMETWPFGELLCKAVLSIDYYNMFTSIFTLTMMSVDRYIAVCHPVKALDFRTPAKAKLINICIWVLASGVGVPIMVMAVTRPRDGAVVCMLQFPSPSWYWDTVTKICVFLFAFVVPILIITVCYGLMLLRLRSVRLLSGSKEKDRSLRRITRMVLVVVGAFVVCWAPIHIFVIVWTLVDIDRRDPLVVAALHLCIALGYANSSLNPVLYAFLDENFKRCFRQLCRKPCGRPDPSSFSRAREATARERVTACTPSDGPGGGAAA

The target in the assay is Mu-type opioid receptor (Homo sapiens) + Delta-type opioid receptor (Homo sapiens) (UniProt P35372+P41143). The experiment in a line: agonists of MOR-DOR heterodimerization, counter-screen for MC4R biased agonist project, cell-based, luminescence (AID 602194).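 Note: 100% = deltorphin B at 0.9 µM final and 0% = DMSO alone.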 The settings on record: U2OS PathHunter beta-arrestin, beta-gal luminescence; at 9.2 µM; active compounds read high; percent of deltorphin B response, DMSO zero. Summed up:
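Test system: U2OS Mu-Delta cell line / Compound: single dose, 9.2 µM final nominal compound concentration / Schedule: 3 h compound exposure at 37 °C, 1 h room-temperature readout / Technique: luminescence / Measure: mean % activation versus DMSO and Deltorphin B wells / Control set: high Deltorphin B 0.9 µM, low DMSO alone / Replicates: triplicate wells per compound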
For `CC(C)c1ccc2c(c1)c(SC(C)(C)C)c(CC(C)(C)C(=O)O)n2Cc1ccc(Cl)cc1`, the activation is 4.65%. Regarding `COc1ccc(Cn2c(C)c(C)c(C#N)c2NC(=O)Nc2ccc(F)cc2)cc1`, the activation is 7.17%. As to `O=C(Cn1cnc2c(nnn2-c2ccccc2)c1=O)N1CCC(Cc2ccccc2)CC1`, the activation is 3.51%. On to `COC(=O)c1sccc1NC(=O)c1cc(OC)c(OC)c(OC)c1`, for which the activation was 2.04%.

`COC(=O)c1c(C)[nH]c(C(=O)/C=C/c2ccc(Cl)cc2)c1C`: the activation was 4.27%. With `Cc1ccc2nc(-c3ccncc3)cc(C(=O)Nc3ccc(OC(F)F)cc3)c2c1`, the activation is 8.13%. As for `COc1ccc(S(=O)(=O)N2CCC(C(=O)OCC(=O)c3ccccc3)CC2)cc1[N+](=O)[O-]`, the activation was 4.26%. Turning to `O=C1N/C(=C/c2cccn2-c2ccccc2)C(=O)N1c1cccc(Cl)c1`, the activation is 6.05%. Next, `O=C(NCCc1c[nH]c2ccc(Cl)cc12)c1ccc([N+](=O)[O-])cc1`: 15.2%; `COc1ccc(C(N)c2csc(NC(=O)Nc3cccc(C(F)(F)F)c3)n2)cc1` (stereo not given): 13.5%. As to `CCOC(=O)c1[nH]c2c(c1-c1ccccc1)C(=O)CC(c1ccc(Cl)cc1)C2` (stereo not given), the activation is 6.76%.

As for `COc1cccc(-c2cnc3c(NC(C)=O)cc(-c4cc(F)ccc4OC)cn23)c1`, the activation was 3.13%. For `Cc1c(-c2ccccc2)n[nH]c1C(=O)N=Nc1c(O)[nH]c2ccccc12`, the activation was 8.27%.

Take `Cc1ccc(Nc2nnc(SCC(=O)c3cc4ccccc4o3)s2)cc1C`: the activation is 4.48%.

In the case of `COc1cccc(NC(=S)NC(=O)c2c(Cl)c(C)nn2C)c1`, the activation is 3.17%. On to `COc1ccc(S(=O)(=O)N/N=C\c2ccc(OC)c(COc3ccc(C)cc3[N+](=O)[O-])c2)cc1`, for which the activation was 3.27%. The same measure for `CCCCCCCCCCOC(=O)Cn1c(COc2cccc(OC)c2)[n+](C)c2ccccc21`: 19.9% (active). For `O=C(CSc1ccccc1)Nc1nnc(/C=C/c2ccccc2)s1`, the activation was 6.5%.

As to `O=C(CCCCCN1C(=O)c2cccc3cccc(c23)C1=O)NCc1ccco1`, the activation is 9.12%.

Regarding `O=C(NC(=S)Nc1cccc2c(O)cccc12)c1cccc(Br)c1`, the activation was 8.2%. On to `CN(C)CCNC(=O)c1cccc(-c2cnc3c(NC=O)cc(-c4cccc(C(F)(F)F)c4)cn23)c1`, for which the activation is 7.61%. Next, `COc1ccc(C(=O)n2nc(-c3ccc(C)cc3)nc2N)cc1OC`: 4.64%. For the compound `S=C(NCCCc1cnc[nH]1)NCCCN(Cc1ccc(Cl)c(Cl)c1)c1ccc(Br)cn1`, the activation is 5.39%. In the case of `COC(=O)c1sccc1NC(=O)CCC1CCCC1`, the activation was 6.23%.

Consider `COc1ccccc1NC(=O)Nc1nnc(Cc2ccc(F)cc2)s1`, for which the activation was 10.7%.
